Test results reported in paper PMC11565791 (bioRxiv, 2025).

What was measured:
[1] = system: genomic loci; assay: anti-pS18-pS24 ChIP-seq; assay type: cell-based, S. pombe; conditions: wildtype; SFigure 8F
Outline: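 FLAG ChIP: strains express FLAG-tagged Swi6 variants; IP with M2 anti-FLAG. pS18-pS24 ChIP: untagged strains; IP with anti-pS18-pS24 antibody; lysis buffer also contains 0.1 mM orthovanadate and 60 mM β-glycerophosphate. Both: grown to saturation in YES at 32°C, then 2 h at 18°C. 600×10^6 cells fixed with 1.5 mM EGS (30 min), then 1% formaldehyde (30 min). Drosophila spike-in added; three technical replicates; spike-in-adjusted cpm.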

[2] = system: H3K9 methylation states; conditions: faster than H3K9me2 to me3; ref Al-Sady et al. 2013; cited from earlier work
[3] = system: H3K9me0 mononucleosomes; assay: Fluorescence polarization, H3K9me0 mononucleosome; assay type: binding; conditions: Figure 7C, SFigure 10D
Outline: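 Reconstituted H3K9me0 mononucleosomes on fluorescein-labelled 601 DNA were fixed at 25 nM. Purified Swi6, either unphosphorylated or co-expressed with casein kinase II catalytic subunits, was titrated at 0–200 μM. Fluorescence polarization was read at ex 485 / em 528 nm and fitted to a Kd equation.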

[4] = system: Swi6 oligomerization; assay: Glutaraldehyde crosslinking western, oligomerization; assay type: biochemical; conditions: 0.01% glutaraldehyde, 2 h, room temperature; compared to pSwi6; Figure 7B
Outline: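 Purified Swi6 in storage buffer (25 mM HEPES pH 7.5, 100 mM KCl, 10% glycerol, 10 mM βME) was tested at various protein concentrations. It was crosslinked with 0.01% glutaraldehyde for 2 h at room temperature, then quenched with 50 mM Tris pH 7.4. Samples were diluted to 4.2 μM, run on 4–12% Tris-glycine gradient gels and analysed by western blot with fluorescent detection.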

[5] = system: H3Kc9me3 mononucleosomes; assay: Fluorescence polarization, H3Kc9me3; assay type: binding; conditions: Figure 7C, SFigure 10D
[6] = system: Clr4 (H3K9me2 mononucleosome substrate); assay: Single turnover H3K9me2 to H3K9me3 conversion by Clr4; assay type: biochemical, S. pombe; conditions: 5 μM Clr4, 1 mM SAM, 500 nM H3K9me2 nucleosomes, 25°C
Outline: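 Purified Clr4 (5 μM) was preincubated for 5 min at 25°C with 1 mM SAM and varying Swi6 concentrations (unphosphorylated or phosphorylated). Reactions were started by adding commercial H3K9me2 nucleosomes to 500 nM. Timepoints were stopped by boiling in Laemmli buffer, run on 18% SDS-PAGE and blotted for H3K9me3 and H4. Signals were quantified against H3K9me3 nucleosome standard curves and fitted to a single exponential rise.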

Question: Which “pS18-pS24 pool versus overall FLAG-Swi6 accumulation” value [1] does the source give for “FLAG-Swi6: 3XFLAG tagged wildtype Swi6 at endogenous locus” here?
Answer: no significant differences in accumulation between the overall Swi6 pool and the pS18-pS24 pool

Question: For Clr4: H3K9 methylase of S. pombe, which “rate of H3K9me0 to me1 and me1 to me2 conversion relative to me2 to me3” value [2] is on record?
Answer: 10 X

B1: pSwi6^S18/24A: phospho-mutant protein, S18 and S24 mutated to alanines, co-expressed with CKII (protein)
chain: MKKGGVRSYRRSSTSKRAVIDDDAEPELPSMTKEAIASHKADSGSSDNEVESDHESKSSSKKLKENAKEEEGGEEEEEDEYVVEKVLKHRMARKGGGYEYLLKWEGYDDPSDNTWSSEADCSGCKQLIEAYWNEHGGRPEPSKRKRTARPKKPEAKEPSPKSRKTDEDKHDKDSNEKIEDVNEKTIKFADKSQEEFNENGPPSGQPNGHIESDNESKSPSQKESNESEDIQIAETPSNVTPKKKPSPEVPKLPDNRELTVKQVENYDSWEDLVSSIDTIERKDDGTLEIYLTWKNGAISHHPSTITNKKCPQKMLQFYESHLTFRENE
modifications: left off: 6xHis, N-terminal, cleaved
Question: What does the source list for B1?
Answer: increase in affinity towards H3K9me0 nucleosome versus pSwi6 [3]: 4.5 X; propensity to oligomerize [4]: strongly decreased propensity to oligomerize; increase in affinity towards H3Kc9me3 nucleosome versus pSwi6 [5]: 2.6 X; effect on conversion of H3K9me2 to H3K9me3 by Clr4 [6]: decrease in tri-methylation
